Results gathered from unrelated publications.
Target: Acetylcholinesterase (ache, Electrophorus electricus, UniProt O42275)
Read-out: enzyme activity
Action: inhibitor

Structure (SMILES)	assay	conditions	IC50 [µM]
CC=C1[C@H]2C=C(C)C[C@]1(N)c1cc(F)c(=O)[nH]c1C2	Ellman	–	1.23
Cc1c(C(=O)[C@H]2[C@H](c3c[nH]c4ccccc34)[C@H]3CSCN3[C@]23C(=O)Nc2cc(Cl)ccc23)cnn1-c1ccccc1	Ellman	–	> 100
COc1cccc2cc(C(=O)NCCN3CCN(Cc4ccccc4)CC3)oc12	Ellman	–	4
Cc1c(C(=O)[C@H]2[C@H](c3c[nH]c4ccccc34)[C@H]3CSCN3[C@]23C(=O)Nc2ccccc23)cnn1-c1ccccc1	Ellman	–	57.1
O=C(CNC(=S)NN=Cc1ccc([N+](=O)[O-])cc1)c1ccc([N+](=O)[O-])cc1	Ellman	–	446
Cc1c(C(=O)[C@H]2[C@H](c3c[nH]c4ccc(Br)cc34)[C@H]3CCCN3[C@]23C(=O)Nc2ccccc23)cnn1-c1ccccc1	Ellman	–	> 100
O=C(NCC1CCN(Cc2ccccc2)CC1)c1cc2ccccc2o1	Ellman	–	30
CC(C)=CCC/C(C)=C/COc1cc(O)cc(O)c1C(=O)c1ccccc1	–	–	192
Cc1c(C(=O)[C@H]2[C@H](c3cn(C)c4ccccc34)[C@H]3CSCN3[C@]23C(=O)Nc2cc(Cl)ccc23)cnn1-c1ccccc1	Ellman	–	> 100
CC=C1[C@H]2C=C(C)C[C@]1(N)c1cc(OC)c(=O)[nH]c1C2	Ellman	–	0.16
O=C(NNS(=O)(=O)c1ccc(Br)cc1)C(=O)NNS(=O)(=O)c1ccc(Br)cc1	Ellman	with preincubation	3.28
CC=C1[C@H]2C=C(C)C[C@]1(N)c1cc(I)c(=O)[nH]c1C2	Ellman	–	14.1
C#CCNc1nc(NCCCC2CCN(Cc3ccccc3)CC2)c(C#N)cc1C#N	Ellman	–	0.0047
Cc1c(C(=O)[C@H]2[C@H](c3cn(C)c4ccccc34)[C@H]3CCCN3[C@]23C(=O)Nc2cc(Cl)ccc23)cnn1-c1ccccc1	Ellman	–	> 100
CC=C1[C@H]2C=C(C)C[C@]1(N)c1cc(C#N)c(=O)[nH]c1C2	Ellman	–	33.9
C#CCN(C)c1nc(NCCCCC2CCN(Cc3ccccc3)CC2)c(C#N)cc1C#N	Ellman	–	0.00074
CC=C1[C@H]2C=C(C)C[C@]1(N)c1cc(N)c(=O)[nH]c1C2	Ellman	–	0.32
O=C(CNC(=S)NN=Cc1ccc([N+](=O)[O-])cc1)c1ccc(Cl)cc1	Ellman	–	340
CC=C1[C@H]2C=C(C)C[C@]1(N)c1ccc(OC)nc1C2	Ellman	–	3.67
O=C(NCCN1CCN(Cc2ccccc2)CC1)c1cc2ccccc2o1	Ellman	–	18.5
CC1=C(C)C(=O)O[C@@H]([C@](C)(O)[C@H]2CC[C@H]3[C@@H]4[C@@H]5O[C@@H]5[C@@]5(O)CC=CC(=O)[C@]5(C)[C@H]4CC[C@]23C)C1	Ellman	–	107
